These results are taken from ChEMBL document CHEMBL5252513, “Identification of a Benzoisoxazoloazepine Inhibitor (CPI-0610) of the Bromodomain and Extra-Terminal (BET) Family as a Candidate for Human Clinical Trials” (J Med Chem, 2016).

Calls of active or inactive are those of the source. No cut-off for these calls is given here. Some results are limits rather than exact numbers.

The target in series [1] is T1, ATPase family AAA domain-containing protein 2 (Homo sapiens, UniProt Q6PL18).
T1 sequence (Q6PL18 whole entry): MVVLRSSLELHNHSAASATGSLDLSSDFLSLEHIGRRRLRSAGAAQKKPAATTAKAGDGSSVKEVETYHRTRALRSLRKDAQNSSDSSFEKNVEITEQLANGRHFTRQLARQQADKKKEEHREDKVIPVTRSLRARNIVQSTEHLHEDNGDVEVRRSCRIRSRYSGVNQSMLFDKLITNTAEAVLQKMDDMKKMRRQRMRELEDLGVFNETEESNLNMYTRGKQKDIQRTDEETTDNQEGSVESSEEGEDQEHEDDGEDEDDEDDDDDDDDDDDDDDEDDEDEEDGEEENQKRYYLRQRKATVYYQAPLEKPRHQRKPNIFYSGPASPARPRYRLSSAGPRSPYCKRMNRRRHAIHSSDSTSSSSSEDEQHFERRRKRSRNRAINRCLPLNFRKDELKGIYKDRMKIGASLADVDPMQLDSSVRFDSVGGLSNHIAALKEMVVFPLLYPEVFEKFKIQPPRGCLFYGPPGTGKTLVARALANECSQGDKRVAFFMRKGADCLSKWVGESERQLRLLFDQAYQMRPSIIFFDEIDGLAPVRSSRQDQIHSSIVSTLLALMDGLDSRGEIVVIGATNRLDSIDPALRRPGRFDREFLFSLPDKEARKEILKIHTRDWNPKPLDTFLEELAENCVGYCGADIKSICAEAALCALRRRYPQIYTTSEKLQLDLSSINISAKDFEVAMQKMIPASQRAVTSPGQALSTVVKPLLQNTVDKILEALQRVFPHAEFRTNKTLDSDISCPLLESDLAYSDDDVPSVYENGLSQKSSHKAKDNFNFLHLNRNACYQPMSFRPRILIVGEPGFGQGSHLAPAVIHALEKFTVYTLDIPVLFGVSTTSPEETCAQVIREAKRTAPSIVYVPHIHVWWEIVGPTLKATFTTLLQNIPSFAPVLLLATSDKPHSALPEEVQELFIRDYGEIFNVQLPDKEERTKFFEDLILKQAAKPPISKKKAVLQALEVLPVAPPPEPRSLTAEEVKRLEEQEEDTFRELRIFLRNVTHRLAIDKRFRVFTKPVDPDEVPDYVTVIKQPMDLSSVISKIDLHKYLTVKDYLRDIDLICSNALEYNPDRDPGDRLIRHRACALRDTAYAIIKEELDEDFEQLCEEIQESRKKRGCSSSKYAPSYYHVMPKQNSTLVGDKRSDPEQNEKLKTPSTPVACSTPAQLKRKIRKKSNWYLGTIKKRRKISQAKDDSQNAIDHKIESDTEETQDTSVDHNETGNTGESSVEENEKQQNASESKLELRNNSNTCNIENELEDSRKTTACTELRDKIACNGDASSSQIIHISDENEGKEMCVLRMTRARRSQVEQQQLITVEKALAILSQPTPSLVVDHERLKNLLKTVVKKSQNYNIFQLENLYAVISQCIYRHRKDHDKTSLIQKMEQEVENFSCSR
As to the kind of experiment: Displacement of biotinylated JQ1 from ATAD2 bromodomain (unknown origin) incubated for 20 mins by AlphaLISA assay. Background: In Alpha technology, singlet oxygen from a donor bead excites a nearby acceptor bead.

Series [2] is described as follows: Toxicity in dog assessed as to mild to moderate hyperglycemia at 2 to 6 mg/kg,po QD consecutive for 14 days followed by 2 weeks recovery period. The series is classed as organism-based, Canis lupus familiaris. The note with it: in vivo, 336 h, dose 2-6 mg/kg, time 14 day. A digest of the protocol:
(§1)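 Oral suspension given once daily for 14 consecutive days (rat 2, 6, 20 mg/kg; dog 2, 4, 6 mg/kg) in dose range-finding and GLP repeat-dose studies, GLP arms with an added 2-week recovery period; histopathology and clinical pathology findings recorded.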

A short description of series [3]: Tmax in mouse at 30 mg/kg,po. Type of series: ADME, organism-based. The note with it: in vivo.
Series [4] is described as follows: Unbound AUC in rat at 5 mg/kg,po. The series is classed as ADME, organism-based. The note with it: in vivo.
Series [5] concerns MV4-11. The series can be described thus: Antitumor activity against human MV4-11 cells xenografted in BALB/c mouse assessed as slower tumor regrowth after drug therapy removal at 10 mg/kg,sc BID in presence of doxorubicin at 2 mg/kg,iv BIW for 28 days. The series is classed as functional, organism-based. The note with it: time 28.0 day. Background: Xenograft models place foreign cells or tissue in a host animal.

A short description of series [6]: AUC (0 to infinity) in rat at 5 mg/kg,po. The series is classed as ADME, organism-based. Also noted: dose 5 mg/kg, route po. To be noted: in vivo.
Series [7] is described as follows: Tmax in dog at 2.5 mg/kg,po. Type of series: ADME, organism-based, Canis lupus familiaris. To be noted: in vivo.
Series [8] can be described thus: Toxicity in dog assessed as GI mucosal ulceration at 2 to 6 mg/kg,po QD consecutive for 14 days followed by 2 weeks recovery period. Type of series: organism-based, Canis lupus familiaris. To be noted: in vivo, 336 h, dose 2-6 mg/kg, time 14 day. The method in brief:
as §1

Series [9] in a line: Tmax in mouse at 10 mg/kg,sc. The series is classed as ADME, organism-based. To be noted: in vivo.
Series [10] can be described thus: Protein binding in human plasma. The series is classed as ADME, cell-free. To be noted: read-out: PPB (converted).
In series [11] the target is T2, Bromodomain-containing protein 9 (Homo sapiens, UniProt Q9H8M2).
T2 sequence (Q9H8M2 whole entry): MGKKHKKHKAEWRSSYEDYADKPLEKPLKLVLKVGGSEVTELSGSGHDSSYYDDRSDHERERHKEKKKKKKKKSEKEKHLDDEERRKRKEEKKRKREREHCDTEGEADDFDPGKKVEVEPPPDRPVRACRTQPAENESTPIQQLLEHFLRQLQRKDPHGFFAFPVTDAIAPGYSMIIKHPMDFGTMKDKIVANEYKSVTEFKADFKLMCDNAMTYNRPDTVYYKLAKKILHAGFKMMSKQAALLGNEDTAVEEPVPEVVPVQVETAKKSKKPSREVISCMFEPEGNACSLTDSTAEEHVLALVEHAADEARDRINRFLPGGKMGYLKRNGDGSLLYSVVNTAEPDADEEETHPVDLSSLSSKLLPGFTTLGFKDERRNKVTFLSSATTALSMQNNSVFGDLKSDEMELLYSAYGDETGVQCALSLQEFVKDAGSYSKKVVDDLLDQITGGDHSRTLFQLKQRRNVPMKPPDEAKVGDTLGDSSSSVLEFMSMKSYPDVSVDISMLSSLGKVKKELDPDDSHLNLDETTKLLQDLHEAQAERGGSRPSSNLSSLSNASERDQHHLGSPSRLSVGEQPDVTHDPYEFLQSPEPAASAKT
The series can be described thus: Binding affinity to BRD9 bromodomain (unknown origin) incubated for 60 mins by TR-FRET assay. For orientation: In TR-FRET formats the signal depends on donor and acceptor labels being close together.

Series [12] is described as follows: Unbound clearance in rat at 1 mg/kg,iv. The series is classed as ADME, organism-based. To be noted: in vivo.
Series [13] can be described thus: Cmax in mouse at 30 mg/kg,po. The series is classed as ADME, organism-based. Details: dose 30 mg/kg, route po. The note with it: in vivo.
A short description of series [14]: Unbound AUC in mouse at 30 mg/kg,po. The series is classed as ADME, organism-based. To be noted: in vivo.
Series [15] is described as follows: Tmax in human patient with progression lymphoma at 300 mg,po QD consecutively for 14 days. The series is classed as ADME. To be noted: in vivo, time 14 day.
Series [16] is described as follows: Toxicity in dog assessed as GI mucosal atrophy at 2 to 6 mg/kg,po QD consecutive for 14 days followed by 2 weeks recovery period. Type of series: organism-based, Canis lupus familiaris. The note with it: in vivo, 336 h, dose 2-6 mg/kg, time 14 day. A digest of the protocol: as §1
The target in series [17] is SWI/SNF-related matrix-associated actin-dependent regulator of chromatin subfamily A member 4 (Homo sapiens, UniProt P51532). As to the kind of experiment: Displacement of biotinylated JQ1 from BRG1 bromodomain (unknown origin) incubated for 20 mins by AlphaLISA assay.
Sequence of SWI/SNF-related matrix-associated actin-dependent regulator of chromatin subfamily A member 4 (P51532 whole entry): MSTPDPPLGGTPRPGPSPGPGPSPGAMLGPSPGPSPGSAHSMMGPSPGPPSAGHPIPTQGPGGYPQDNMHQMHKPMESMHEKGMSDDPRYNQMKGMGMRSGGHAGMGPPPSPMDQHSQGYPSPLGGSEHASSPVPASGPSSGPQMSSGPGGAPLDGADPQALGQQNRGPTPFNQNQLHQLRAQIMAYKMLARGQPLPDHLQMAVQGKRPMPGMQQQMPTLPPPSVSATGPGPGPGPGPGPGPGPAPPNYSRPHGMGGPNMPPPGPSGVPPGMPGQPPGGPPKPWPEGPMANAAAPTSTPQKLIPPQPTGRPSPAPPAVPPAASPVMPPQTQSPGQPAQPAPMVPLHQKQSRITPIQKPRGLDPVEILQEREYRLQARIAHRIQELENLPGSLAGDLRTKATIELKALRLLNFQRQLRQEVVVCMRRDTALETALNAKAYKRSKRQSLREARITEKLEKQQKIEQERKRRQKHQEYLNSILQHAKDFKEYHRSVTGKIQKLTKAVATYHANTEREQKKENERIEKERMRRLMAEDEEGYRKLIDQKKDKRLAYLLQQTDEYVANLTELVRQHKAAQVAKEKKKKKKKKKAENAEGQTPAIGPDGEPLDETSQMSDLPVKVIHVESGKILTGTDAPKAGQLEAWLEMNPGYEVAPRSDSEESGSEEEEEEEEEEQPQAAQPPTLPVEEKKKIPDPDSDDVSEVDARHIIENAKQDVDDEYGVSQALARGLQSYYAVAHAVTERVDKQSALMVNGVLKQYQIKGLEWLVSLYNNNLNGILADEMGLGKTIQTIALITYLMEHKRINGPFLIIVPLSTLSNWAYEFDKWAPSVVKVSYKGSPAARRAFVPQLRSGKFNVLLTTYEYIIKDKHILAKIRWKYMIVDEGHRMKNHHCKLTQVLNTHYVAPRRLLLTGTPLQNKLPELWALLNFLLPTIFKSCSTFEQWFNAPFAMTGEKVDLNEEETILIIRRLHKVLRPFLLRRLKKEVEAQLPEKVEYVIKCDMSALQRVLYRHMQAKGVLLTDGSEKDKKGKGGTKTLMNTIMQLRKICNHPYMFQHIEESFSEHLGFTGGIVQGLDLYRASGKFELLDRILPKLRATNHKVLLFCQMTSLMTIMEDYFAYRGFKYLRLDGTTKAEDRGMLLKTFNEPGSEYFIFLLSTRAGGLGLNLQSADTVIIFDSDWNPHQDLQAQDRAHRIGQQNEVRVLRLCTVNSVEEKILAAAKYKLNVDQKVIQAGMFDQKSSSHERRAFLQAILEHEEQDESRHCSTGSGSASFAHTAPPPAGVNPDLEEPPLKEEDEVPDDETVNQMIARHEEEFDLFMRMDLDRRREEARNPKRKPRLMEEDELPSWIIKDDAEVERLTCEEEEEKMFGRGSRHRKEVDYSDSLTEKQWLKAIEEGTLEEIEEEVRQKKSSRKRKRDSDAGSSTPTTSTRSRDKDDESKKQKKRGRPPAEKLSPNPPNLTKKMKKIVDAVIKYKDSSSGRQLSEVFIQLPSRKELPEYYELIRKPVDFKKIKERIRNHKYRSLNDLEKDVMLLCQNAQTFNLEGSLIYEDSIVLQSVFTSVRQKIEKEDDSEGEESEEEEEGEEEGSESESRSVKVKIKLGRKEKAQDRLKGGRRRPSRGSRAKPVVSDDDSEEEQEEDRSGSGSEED
Series [18] can be described thus: Toxicity in rat assessed as GI mucosal ulceration at 2 to 20 mg/kg,po QD consecutive for 14 days followed by 2 weeks recovery period. Type of series: organism-based. To be noted: in vivo, 336 h, dose 2-20 mg/kg, time 14 day. A digest of the protocol: as §1
Series [19] is described as follows: Intrinsic clearance in rat liver microsomes. Type of series: ADME, Microsome.

With `Cc1noc2c1-c1ccccc1C(c1ccc(Cl)cc1)=N[C@H]2CC(N)=O` [PELABRESIB], the half-inhibitory concentration (IC50) in series [1] was more than 80 µM; in series [11] it was more than 80 µM; in series [17] it was more than 20 µM. Also, the Activity result in series [2], in [8], in [16] and in series [18] was “Toxic” each time. Besides, the Tmax in [3] came to 0.42 h; in series [7], 1.3 h; in series [9], 1.3 h; in series [15], 1.8 h. Moreover, the fAUC in series [4] is 0.64 µM·h; in series [14] it was 3 µM·h. Further, the result in series [5] was Active. This compound had an AUC(0-inf) in series [6] of 9.1 µM·h. The fraction unbound in series [10] is 0.05. The CL free in [12] was 283 mL/min/kg. This compound also gave a Cmax in [13] of 24 µM. The predicted hepatic clearance (CLH) in [19] is 21 mL/min/kg.

The IC50 is the concentration that inhibits the measured activity by half. A low value points to greater potency in that assay. Usually Tmax stands for the time from dosing to the highest level. One may read the AUC(0-inf) as the area under the concentration-time curve extrapolated to infinity. Low values mean low exposure, high ones high exposure. Broadly, the Cmax is the maximum level reached in the sampled fluid or tissue.
